Structures are written as SMILES.

Test [1] addresses T1, Histamine H3 receptor (Rattus norvegicus, UniProt Q9QYN8). Kind of test: In vitro […] against rat histamine H3 receptor. An outline of the steps: (§1)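 Rat cerebral cortex synaptosomes preloaded 30 min at 37 °C with L-[3H]histidine 0.4 μM in modified Krebs–Ringer, washed, then depolarized 2 min with 2 or 30 mM K+. Drugs and 1 μM histamine added 5 min before the stimulus. [3H]histamine measured by scintillation after purification; Ki by Cheng–Prusoff, mean ± SEM of at least three experiments.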

The target of test [2] is Histamine H3 receptor (Cavia porcellus, UniProt Q9JI35). Kind of test: Functional Histamine H3 receptor antagonistic activity in vitro assay on guinea pig ileum. The format is tissue-based. The note with it: read-out: pA2 (converted). An outline of the steps: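 Guinea-pig ileal longitudinal muscle–myenteric plexus strips at about 7.5 mN in Krebs–Henseleit, 37 °C, 95% O2/5% CO2, mepyramine 1 μM present. Field stimulated at 15 V, 0.5 ms, 0.1 Hz. Cumulative (R)-α-methylhistamine curves (1–1000 nM) recorded before and after antagonist; rightward shift corrected by the shift in daily controls.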
Sequence of Histamine H3 receptor (Cavia porcellus, UniProt Q9JI35) (Q9JI35 whole entry): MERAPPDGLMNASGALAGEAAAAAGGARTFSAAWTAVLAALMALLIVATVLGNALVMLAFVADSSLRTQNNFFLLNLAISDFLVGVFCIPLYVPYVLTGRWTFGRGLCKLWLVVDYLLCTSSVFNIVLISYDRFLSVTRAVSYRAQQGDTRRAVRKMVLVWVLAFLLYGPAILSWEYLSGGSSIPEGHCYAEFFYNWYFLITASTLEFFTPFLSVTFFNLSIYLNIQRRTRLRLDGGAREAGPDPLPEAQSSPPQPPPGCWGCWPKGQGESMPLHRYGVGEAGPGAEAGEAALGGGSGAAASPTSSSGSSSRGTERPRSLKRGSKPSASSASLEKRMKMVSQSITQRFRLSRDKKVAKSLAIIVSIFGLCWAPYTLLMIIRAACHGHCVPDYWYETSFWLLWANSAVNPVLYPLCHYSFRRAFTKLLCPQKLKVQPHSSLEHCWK

Another test has as its target Histamine H2 receptor (Cavia porcellus, UniProt P47747). Put plainly: Functional H2 receptor antagonistic activity in vitro assay on the isolated spontaneously beating guinea-pig right atrium. The format is tissue-based, Cardiac atrium. As to conditions: read-out: pA2 (converted). An outline of the steps:
(§2)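 Isolated guinea-pig tissues, spontaneously beating right atrium for H2 and ileum for H1, tested by standard methods. At least triplicate; values are means.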

In a further test the target is Histamine H1 receptor (Cavia porcellus, UniProt P31389). Put plainly: Functional Histamine H1 receptor antagonistic activity in vitro assay on guinea pig ileum. The format is tissue-based. As to conditions: read-out: pA2 (converted). An outline of the steps:
as §2

Test [3] has as its target T1, Histamine H3 receptor. Kind of test: Functional Histamine H3 receptor antagonistic activity in vitro assay on synaptosomes of rat cerebral cortex. In kind it is subcellular, Brain. An outline of the steps:
as §1

The next test deals with Mus musculus. Put plainly: Potency after oral administration in vivo in mice. In kind it is functional.
Test [4] addresses T2, Histamine H3 receptor (Homo sapiens, UniProt Q9Y5N1). Kind of test: (§3) Effect on specific [35S]GTP-gamma-S, Binding to HEK293 cell membranes expressing the human Histamine H3 receptor. The format is functional. An outline of the steps: (§4)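 HEK293 cells stably transfected with human H3 receptor (selected with 2 mg/mL G418, maintained in 1 mg/mL). Membranes prepared in Tris/HCl 50 mM pH 7.5; 10–20 μg protein incubated 60 min at 20 °C with 0.1 nM [35S]GTPγS ± drug in Tris 50 mM, NaCl 100 mM, MgCl2 10 mM, GDP 10 μM.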
A general note: GTPγS resists hydrolysis and so accumulates on activated G proteins.

Test [5] has as its target T2, Histamine H3 receptor. The test is described as §3. In kind it is functional. The gist of the method:
as §4
This is another data set of the same source.

Sequence of Histamine H1 receptor (P31389 whole entry): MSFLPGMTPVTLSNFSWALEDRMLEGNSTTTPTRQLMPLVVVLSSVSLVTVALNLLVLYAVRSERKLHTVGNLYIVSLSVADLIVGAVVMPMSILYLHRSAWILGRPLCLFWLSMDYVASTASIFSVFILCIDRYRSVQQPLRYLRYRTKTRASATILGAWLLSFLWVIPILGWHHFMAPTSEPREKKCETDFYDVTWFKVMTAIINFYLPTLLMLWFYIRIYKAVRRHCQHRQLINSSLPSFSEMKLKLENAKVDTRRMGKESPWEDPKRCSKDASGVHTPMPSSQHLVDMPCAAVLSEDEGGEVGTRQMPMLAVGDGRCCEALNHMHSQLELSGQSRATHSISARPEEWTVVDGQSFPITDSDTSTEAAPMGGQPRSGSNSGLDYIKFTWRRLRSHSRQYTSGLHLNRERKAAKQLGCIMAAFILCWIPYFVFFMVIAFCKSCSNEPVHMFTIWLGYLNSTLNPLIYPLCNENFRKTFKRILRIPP
Sequence of Histamine H2 receptor (P47747 whole entry): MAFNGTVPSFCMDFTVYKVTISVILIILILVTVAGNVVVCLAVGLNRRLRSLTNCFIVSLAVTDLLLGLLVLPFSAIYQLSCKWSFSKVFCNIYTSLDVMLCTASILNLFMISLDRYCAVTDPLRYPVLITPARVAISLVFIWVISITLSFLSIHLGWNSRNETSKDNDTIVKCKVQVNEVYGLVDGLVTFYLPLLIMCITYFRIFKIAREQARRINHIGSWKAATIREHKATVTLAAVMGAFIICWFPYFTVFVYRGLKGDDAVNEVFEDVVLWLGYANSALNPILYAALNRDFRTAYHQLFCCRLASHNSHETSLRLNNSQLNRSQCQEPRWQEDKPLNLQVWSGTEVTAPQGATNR
T2 sequence (Q9Y5N1 whole entry): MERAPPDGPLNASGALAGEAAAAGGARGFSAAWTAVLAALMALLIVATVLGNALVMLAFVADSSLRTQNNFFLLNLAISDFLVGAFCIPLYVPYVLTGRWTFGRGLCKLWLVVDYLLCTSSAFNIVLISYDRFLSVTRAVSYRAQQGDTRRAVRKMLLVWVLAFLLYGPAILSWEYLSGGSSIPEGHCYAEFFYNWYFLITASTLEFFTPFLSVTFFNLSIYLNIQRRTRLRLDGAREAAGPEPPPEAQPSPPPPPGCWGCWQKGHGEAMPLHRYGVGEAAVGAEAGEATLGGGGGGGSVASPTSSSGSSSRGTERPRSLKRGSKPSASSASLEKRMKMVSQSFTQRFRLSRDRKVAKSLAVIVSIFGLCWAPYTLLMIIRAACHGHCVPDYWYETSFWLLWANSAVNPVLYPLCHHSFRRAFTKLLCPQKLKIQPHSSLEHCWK
T1 sequence (Q9QYN8 whole entry): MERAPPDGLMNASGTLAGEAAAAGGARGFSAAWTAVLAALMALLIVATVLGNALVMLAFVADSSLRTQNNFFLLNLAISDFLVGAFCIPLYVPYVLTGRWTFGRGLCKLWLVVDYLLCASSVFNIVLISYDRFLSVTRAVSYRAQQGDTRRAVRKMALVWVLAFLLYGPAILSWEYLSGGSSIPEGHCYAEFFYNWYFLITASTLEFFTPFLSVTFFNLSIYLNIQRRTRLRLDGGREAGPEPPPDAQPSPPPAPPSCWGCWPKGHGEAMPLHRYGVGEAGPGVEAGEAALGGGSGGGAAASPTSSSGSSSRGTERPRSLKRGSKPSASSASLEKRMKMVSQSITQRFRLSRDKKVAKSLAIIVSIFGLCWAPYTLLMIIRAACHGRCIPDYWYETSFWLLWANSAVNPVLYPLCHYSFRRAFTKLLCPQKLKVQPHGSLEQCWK

Broadly, the Ki is a dissociation constant, usually derived from enzyme kinetics or from competition with a known ligand. Read a high Ki as weaker binding. On to `c1ccc(CC(COCCCc2c[nH]cn2)c2ccccc2)cc1` (stereo not given), for which affinity at Histamine H3 receptor [1] was put at a Ki of 184 nM.

`CCCCCCCOCCCc1c[nH]cn1`: the Kb on Histamine H3 receptor [2] is 15.8 nM; on Histamine H2 receptor, 2000 nM; at Histamine H1 receptor, greater than 100000 nM. At Histamine H3 receptor [3], this compound showed a Ki of 15.8 nM.

What is called ED50 is the dose that gives a 50% effect, or the effect in half of the subjects. On to `CCCOCCCc1c[nH]cn1.O=C(O)C(=O)O`, for which the Kb on Histamine H2 receptor and on Histamine H1 receptor was greater than 31600 nM throughout. Also, the Ki was 251 nM on Histamine H3 receptor [3] and 230 nM at Histamine H3 receptor [1]. In the test on Mus musculus, the ED50 was determined as 1.8 mg/kg.

As usually defined, the EC50 is the concentration that produces a half-maximal response. A high value points to a less potent agent. For the compound `CCCCCCOCCCc1c[nH]cn1.O=C(O)/C=C\C(=O)O`, the Kb on Histamine H3 receptor [2] was 39.8 nM; on Histamine H2 receptor, 10000 nM; at Histamine H1 receptor it was 7940 nM. The EC50 at Histamine H3 receptor [4] came to 40 nM. The Intrinsic activity on Histamine H3 receptor [5] came to 0.49. Besides, the Ki at Histamine H3 receptor [3] was 12.6 nM; at Histamine H3 receptor [1] it was 14 nM. In the test on Mus musculus, this compound returned an ED50 greater than 30 mg/kg.

`O=C(c1ccc(OCCCc2c[nH]cn2)cc1)C1CC1` [CIPROXIFAN] displayed an ED50 in the test with Mus musculus of 0.14 mg/kg.

On to `c1nc(COCC2CC3CCC2C3)c[nH]1` (stereo not given), for which the Ki at Histamine H3 receptor [1] is roughly 500 nM.

`c1nc(COCC2CCCCC2)c[nH]1`: the Ki on Histamine H3 receptor [3] is greater than 1000 nM; on Histamine H3 receptor [1], greater than 500 nM.

Take `COCCOCCCc1c[nH]cn1`: on Histamine H3 receptor [1], the Ki is roughly 400 nM.

Turning to `CCCCCCCCOCCCc1c[nH]cn1.O=C(O)/C=C\C(=O)O`, the figures for the Kb at Histamine H3 receptor [2], on Histamine H2 receptor and on Histamine H1 receptor were 100 nM, 2510 nM and 15800 nM, respectively. Further, the ED50 with Mus musculus is greater than 10 mg/kg.

Compound `O=C(CCCOCCCc1c[nH]cn1)c1ccc(F)cc1.O=C(O)C(=O)O` returned a Ki at Histamine H3 receptor [1] of 14 nM. Besides, in the test on Mus musculus, it took a dose of 0.28 mg/kg to reach the 50% effect level (ED50).

`CCCCCOCCCc1c[nH]cn1.O=C(O)/C=C\C(=O)O`: the Kb on Histamine H3 receptor [2] is 63.1 nM; at Histamine H2 receptor, greater than 31600 nM; on Histamine H1 receptor, 20000 nM. Also, the EC50 at Histamine H3 receptor [4] was 97 nM. In addition, the Intrinsic activity at Histamine H3 receptor [5] came out at 0.47. The Ki is 31.6 nM on Histamine H3 receptor [3] and 33 nM at Histamine H3 receptor [1]. In the test with Mus musculus, this compound displayed an ED50 greater than 30 mg/kg.

Turning to `c1nc(COCCCC2CCCCC2)c[nH]1`, on Histamine H3 receptor [1], the Ki is no less than 500 nM.

Take `C=CCCCOCCCc1c[nH]cn1.O=C(O)C(=O)O`: on Histamine H3 receptor [1], the Ki was 27 nM. This compound also came in with an ED50 in the test with Mus musculus of no less than 10 mg/kg.

For the compound `c1nc(CCCOCC2CC2)c[nH]1`, the Ki on Histamine H3 receptor [1] is 167 nM.

As to `S=C(NC1CCCCC1)N1CCC(c2cnc[nH]2)CC1` [THIOPERAMIDE], the 50% effect level in the test on Mus musculus (ED50) was put at a dose of 1 mg/kg.

Turning to `C=CCOCCCc1c[nH]cn1.O=C(O)C(=O)O`, the Kb on Histamine H2 receptor was greater than 31600 nM; on Histamine H1 receptor, greater than 316000 nM. On Histamine H3 receptor [4], the EC50 stood at 336 nM. This compound gave an Intrinsic activity on Histamine H3 receptor [5] of 0.63. Besides, the Ki on Histamine H3 receptor [3] and on Histamine H3 receptor [1] was 200 nM each time. This compound showed an ED50 in the test with Mus musculus of 0.33 mg/kg.

`O=C(O)/C=C\C(=O)O.c1nc(CCCOCCCC2CCCCC2)c[nH]1`: the figures for the Kb on Histamine H2 receptor and on Histamine H1 receptor were 50100 nM and 7940 nM, respectively. Besides, the Ki on Histamine H3 receptor [3] was 20 nM. The ED50 with Mus musculus stood at 1 mg/kg.

As to `O=C(O)/C=C\C(=O)O.c1nc(CCCOCCCC2CCCC2)c[nH]1`, the Kb on Histamine H3 receptor [2] is 15.8 nM; at Histamine H2 receptor it was 5010 nM; on Histamine H1 receptor, 20000 nM. Moreover, the inhibition constant Ki at Histamine H3 receptor [3] is 6.31 nM; on Histamine H3 receptor [1], 7 nM. The 50% effect level with Mus musculus (ED50) was put at a dose of 0.28 mg/kg.

For the compound `COCCCc1c[nH]cn1.O=C(O)C(=O)O`, the Kb is greater than 31600 nM on Histamine H2 receptor and greater than 100000 nM at Histamine H1 receptor. Besides, the figures for the Ki at Histamine H3 receptor [3] and at Histamine H3 receptor [1] were 316 nM and 290 nM, respectively. For the same compound, in the test with Mus musculus, the ED50 is roughly 10 mg/kg.

On to `CC(C)(C)OCCCc1c[nH]cn1.O=C(O)/C=C\C(=O)O`, for which the values for the Kb at Histamine H2 receptor and on Histamine H1 receptor were greater than 31600 nM and greater than 100000 nM, respectively. Further, the Ki was 126 nM at Histamine H3 receptor [3] and 120 nM at Histamine H3 receptor [1]. The same compound yielded an ED50 with Mus musculus of 1.3 mg/kg.

In turn, `O=C(O)/C=C\C(=O)O.c1nc(COCCC2CCCCC2)c[nH]1` yielded a Ki at Histamine H3 receptor [1] greater than 500 nM. In addition, the ED50 in the test with Mus musculus was greater than 10 mg/kg.

On Histamine H3 receptor [1], `O=C(COCCCc1c[nH]cn1)c1cccc([N+](=O)[O-])c1` had a Ki greater than 500 nM.

With `C#CCOCCCc1c[nH]cn1.O=C(O)C(=O)O`, the Kb at Histamine H2 receptor was greater than 31600 nM; at Histamine H1 receptor, greater than 316000 nM. Moreover, the EC50 on Histamine H3 receptor [4] was determined as 135 nM. This compound came in with an Intrinsic activity on Histamine H3 receptor [5] of 0.73. Besides, the Ki on Histamine H3 receptor [3] was 200 nM; at Histamine H3 receptor [1] it was 190 nM. Besides, the ED50 in the test on Mus musculus was 0.57 mg/kg.

On to `O=C(COCCCc1c[nH]cn1)c1ccccc1.O=C(O)/C=C\C(=O)O`, for which the inhibition constant (Ki) on Histamine H3 receptor [1] is greater than 500 nM. Also, the ED50 in the test with Mus musculus is greater than 10 mg/kg.

`CC(C)(C)OCCc1c[nH]cn1.O=C(O)C(=O)O` showed a Ki on Histamine H3 receptor [1] greater than 500 nM. The compound further displayed an ED50 in the test on Mus musculus greater than 10 mg/kg.

On to `CC(=O)CCOCCCc1c[nH]cn1`, for which affinity on Histamine H3 receptor [1] was put at a Ki of 143 nM.

As to `CCOCCCc1c[nH]cn1.O=C(O)C(=O)O`, the Kb on Histamine H2 receptor is greater than 31600 nM; at Histamine H1 receptor it was greater than 100000 nM. For the same compound, it took a dose of 0.26 mg/kg to reach the 50% effect level in the test with Mus musculus (ED50).

Compound `CCCCOCCCc1c[nH]cn1.O=C(O)/C=C\C(=O)O` yielded an EC50 at Histamine H3 receptor [4] of 311 nM. The same compound came in with an Intrinsic activity on Histamine H3 receptor [5] of 0.39. For the same compound, the Ki at Histamine H3 receptor [1] was determined as 56 nM. Also, the ED50 in the test on Mus musculus is greater than 10 mg/kg.

Regarding `C#CCCCOCCCc1c[nH]cn1`, the Kb on Histamine H3 receptor [2] is 316 nM. The Ki at Histamine H3 receptor [3] was 39.8 nM; at Histamine H3 receptor [1], 38 nM.

For the compound `c1nc(CCCOCCC2CCCCC2)c[nH]1`, the values for the Ki at Histamine H3 receptor [3] and at Histamine H3 receptor [1] were 10 nM and 11 nM, respectively.

As for `c1ccc(C(OCCCc2cnc[nH]2)(c2ccccc2)c2ccccc2)cc1`, on Histamine H3 receptor [1], the Ki was greater than 500 nM. The compound also came in with an ED50 in the test with Mus musculus greater than 10 mg/kg.

Take `N#CCCOCCCc1c[nH]cn1.O=C(O)C(=O)O`: the affinity on Histamine H3 receptor [1] corresponds to a Ki of 674 nM. The compound further had an ED50 with Mus musculus of 3.2 mg/kg.
